# Shown are actives, neighbours in structure and some others; about 4.5% of the full set was active somewhere.
# PERK inh: blocks human PERK kinase; Q9NZJ5; CHO PERK-DD fusion, SEAP luminescence translation reporter; AID 1416; 220,000 tested, 0.17% active; inhibition, % at 5.6 µM;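 active means inhibition above the mean inhibition of all tested compounds plus 3 SD, set separately per screening campaign, cut at about 2.9% in these data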;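 further: PERK kinase domain activated by AP20187 dimerizer at 100 nM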
# APP 5'UTR act: activates APP 5'UTR luciferase reporter; SH-SY5Y APP 5'UTR luciferase reporter, luminescence; zero percent = DMSO vehicle wells; activation, % at 2 µM; 190,000 tested, 1% active;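 active means activation above a set limit, based on mean plus 3 SD of controls, cut at about 140% in these data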
# MDM2 E3 inh: inhibitors of human Mdm2 E3 ubiquitin ligase; signal enhancement, % at 5 µM; cell-based MDM2 ubiquitination luciferase reporter, 2 h; 0 = plate control, 100 = twice control, blank-subtracted; 210,000 tested, 0.11% active; Q00987;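 active means signal enhancement of 30% or more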;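 further: luminescence tracks abundance of the self-degrading MDM2-luciferase fusion protein; higher signal means inhibition of MDM2 E3 ligase activity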
#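 Material: Stable MDM2–luciferase fusion reporter cells | Amount: 2000 cells seeded into each well | Dosing: One concentration, 5 µM, with 0.2% DMSO | Incubation: 4 h cell settling then 2 h compound exposure, 37 °C | Measured by: Luciferase luminescence | Read-out basis: % enhancement relative to plate controls after blank subtraction | Benchmarks: Control and blank well means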
# AHR act: activators of human aryl hydrocarbon receptor | P35869 | 320,000 tested, 2.5% active | AID 2796 | AHR-responsive luciferase reporter cells, luminescence | activation, % at 5 µM; in the data active means activation above about 47%
# Target sequence (P35869 whole entry, looked up): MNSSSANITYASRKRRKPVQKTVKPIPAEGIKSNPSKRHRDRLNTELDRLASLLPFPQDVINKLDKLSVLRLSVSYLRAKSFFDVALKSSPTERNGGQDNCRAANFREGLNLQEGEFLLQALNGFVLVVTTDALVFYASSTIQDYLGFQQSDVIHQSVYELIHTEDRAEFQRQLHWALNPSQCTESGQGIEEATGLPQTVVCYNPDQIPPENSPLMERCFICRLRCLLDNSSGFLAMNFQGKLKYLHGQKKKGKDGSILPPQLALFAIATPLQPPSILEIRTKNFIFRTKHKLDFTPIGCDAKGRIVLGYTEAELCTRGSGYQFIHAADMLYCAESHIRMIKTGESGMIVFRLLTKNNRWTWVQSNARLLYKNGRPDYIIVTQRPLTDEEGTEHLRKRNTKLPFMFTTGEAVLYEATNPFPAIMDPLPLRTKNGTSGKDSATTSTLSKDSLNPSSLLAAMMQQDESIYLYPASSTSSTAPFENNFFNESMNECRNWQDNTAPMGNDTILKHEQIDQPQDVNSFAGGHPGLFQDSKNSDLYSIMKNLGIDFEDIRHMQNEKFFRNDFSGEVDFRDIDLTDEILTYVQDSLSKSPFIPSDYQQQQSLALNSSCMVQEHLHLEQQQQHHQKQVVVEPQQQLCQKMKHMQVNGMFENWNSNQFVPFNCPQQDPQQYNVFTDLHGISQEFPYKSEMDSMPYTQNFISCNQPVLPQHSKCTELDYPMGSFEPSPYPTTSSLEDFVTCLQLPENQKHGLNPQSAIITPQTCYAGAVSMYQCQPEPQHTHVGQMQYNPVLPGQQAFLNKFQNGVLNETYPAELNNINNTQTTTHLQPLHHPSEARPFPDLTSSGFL
# STAT1 act: activators of IFN-gamma induced STAT1 signaling | NIH 3T3 STAT1-luciferase reporter, luminescence; 100% = IFN-gamma alone, no compound | activation (% of control), % at 5.5 µM | 200,000 tested, 2.6% active | AID 932;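 active means activation above the screen-wide mean activation plus 3 SD, cut at about 130% in these data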
# NF-kB expr up: raises NF-kB expression in human neuronal cells; NF-kB reporter expression; stronger effect = higher value; fold change at 12.5 µM; 190,000 tested, 1.6% active; AID 1239; in the data active means fold change above about 3.3
# A number is an active result; - = inactive; . = no result given.
SMILES,PERK inh,APP 5'UTR act,MDM2 E3 inh,AHR act,STAT1 act,NF-kB expr up
O=C(Nc1nccs1)c1ccc2ccccc2c1,.,.,.,53.9,.,.
CC(=O)Nc1ccc(-c2nc3ccccc3c(=O)o2)cc1,.,.,.,-,.,.
O=C(NCC1COc2ccccc2O1)c1ccc(Cl)cc1 (stereo unspecified),-,-,-,-,140,-
Cn1c(C(=O)c2ccccc2[N+](=O)[O-])nc2ccccc21,-,-,-,48.0,-,-
O=C(NCCO)/C(=C/c1cccc([N+](=O)[O-])c1)NC(=O)c1ccco1,-,-,-,-,-,-
Cc1cc(=O)c(C(=O)Nc2ccc(N3CCOCC3)cc2N2CCOCC2)nn1-c1ccccc1Cl,.,.,.,-,.,.
COCc1cc(C)nc(Nc2ccccc2OC)c1C#N,.,.,.,52.2,.,.
COc1ccc(CCNC(=S)NC(=O)c2ccccc2)cc1C,-,.,-,-,.,.
COc1ccc(NC(=S)N2CCc3ccccc32)cc1OC,.,.,.,53.0,.,.
O=C(NC(=S)Nc1ccc2c(c1)OCCO2)c1ccccc1F,-,159,-,58,149,7.4
CCN1CCN(c2nc(N)c([N+](=O)[O-])c(Nc3ccc(C)c(C)c3)n2)CC1,-,-,-,-,-,-
CCOc1ccc(CNc2ccc(S(N)(=O)=O)cc2)cc1,3.3,-,-,-,-,-
CC1CCN(C(=O)C2CC(c3ccc(F)cc3)=NO2)CC1 (stereo unspecified),-,-,-,-,129,-
O=c1c2cc(Br)ccc2[nH]c(=S)n1Cc1ccccn1,-,-,-,67.4,-,-
Clc1ccc(OCCSc2ncccn2)c(Br)c1,-,174.2,-,-,143.5,-
Cc1ccc(S(=O)(=O)N(C)c2ccc(C(=O)NCCc3ccccc3)cc2)cc1,.,.,.,-,.,.
CC(=O)Nc1ccc2c(c1)nc1n2CCN(C2CCCCC2)C1,-,-,-,.,-,-
O=C(CN1CCN(C(C(=O)Nc2ccc(F)cc2)c2ccccc2)CC1)NC1CC1 (stereo unspecified),.,.,.,-,.,.
CCOC(=O)c1ccc(N/C=C/C(=O)c2ccc(OC)c(OC)c2)cc1,-,-,-,-,-,-
O=c1cc(-c2ccccc2Cl)oc2c(Br)ccc(O)c12,-,-,.,47.4,-,-
N#C/C(C(=O)Oc1ccccc1)=C1\C=CC=CN1,-,-,-,-,142,-
COc1ccccc1CNS(=O)(=O)c1cc(-c2cc(C)no2)ccc1C(C)C,.,.,.,-,.,.
COc1cccc(C(=O)N/N=C2/SCC(=O)N2CCc2ccc(OC)c(OC)c2)c1,-,-,-,-,-,-
CCOc1ccccc1NC(=O)CN1C(=O)C(C)SC(C)C1=O (stereo unspecified),-,-,-,-,-,-
Cc1cc(NC(=O)c2ccccc2)sc1C,-,154,-,-,131,5.3
SMILES,PERK inh,APP 5'UTR act,MDM2 E3 inh,AHR act,STAT1 act,NF-kB expr up
Cc1cc(SCC(=O)N(C)C2CCCCC2)nc2ccccc12,.,.,.,-,.,.
c1ccc(CSc2nnc3ccc(-c4cccs4)nn23)nc1,-,-,-,-,-,-
Cc1nn(C(=O)c2ccco2)c(C)c1Br,-,-,-,-,-,-
COc1cc2c(cc1OC)CN(C(=O)CN1C(=O)c3ccc([N+](=O)[O-])cc3C1=O)CC2,.,.,.,-,.,.
Cc1ccc(NC(=O)C(=O)NNC(=O)c2cccs2)cc1,-,-,-,-,-,-
COc1ccccc1-n1cc(-c2ccc([N+](=O)[O-])cc2)[nH]c1=S,-,.,-,63,.,.
CCN(CC)C(=O)CSc1nnc(-c2cc(-c3ccc(Cl)cc3)nc3ccccc23)o1,-,-,-,-,-,-
N#CC1=C(N)NC(SCC(=O)Nc2ccccc2)=C(C#N)C12CCCC2,-,-,-,70.9,-,-
Cc1ccc(S(=O)(=O)NCCc2nnc3ccc(SCC(=O)Nc4nc5ccccc5s4)nn23)cc1,-,-,-,-,-,-
COc1ccc(-c2cc(C(F)(F)F)c3c(N)c(C(=O)NCCSC)sc3n2)cc1,.,.,.,61.6,.,.
CN1CCN(c2ccccc2NC(=O)c2ccc(-c3ccc(Cl)c(Cl)c3)o2)CC1,.,.,.,63.4,.,.
O=C1OC(c2ccccc2)=N/C1=C\N1CCCCC1,-,-,-,-,143,-
Cc1ccc(-n2ncc3c(=O)n(CC(N)=O)cnc32)cc1C,.,.,.,-,.,.
Cc1cc(C)c2cc(C(=O)N3CCc4ccccc4C3)[nH]c2c1,-,.,-,55,.,.
Cc1ccc(NC(=O)CCn2cnc3ccccc3c2=O)cc1Cl,-,-,-,-,131,-
N#Cc1ccsc1NC(=O)CCN1C(=O)C2CCCCC2C1=O (stereo unspecified),.,.,.,-,.,.
NC[C@H](O)c1ccc(O)c(O)c1,.,.,.,-,.,.
COc1ccc(NC(=O)c2[nH]c(C)c(C(C)=O)c2C)cc1,-,-,-,60.8,-,-
COc1ccc(C(=O)NC(=O)Nc2ncccc2C)cc1,-,-,-,-,-,-
Cc1cc(NCc2ccccc2)n2ncc(-c3ccccc3)c2n1,.,.,.,-,.,.
COc1cc2c(cc1OC)C1(CCCC1)C(N)=C2C#N,-,-,-,48,-,-
O=C1C(=C2SCCCS2)CC/C1=C\c1ccc(F)cc1,-,-,-,-,-,-
Cn1c(C(C#N)C(=O)c2ccco2)nc2ccccc21 (stereo unspecified),-,-,-,76.8,-,-
N#C/C(=N\Nc1ccc(Br)cc1)C(=N)N1CCOCC1,-,-,-,55.9,145.9,-
Cc1ccc2oc(-c3cccc(NC(=O)c4ccc(Br)o4)c3)nc2c1,-,-,-,60,-,-
SMILES,PERK inh,APP 5'UTR act,MDM2 E3 inh,AHR act,STAT1 act,NF-kB expr up
O=c1[nH]c2ccccc2nc1CCc1ccccc1,-,-,-,58.3,144.8,-
COc1ccc(CNc2nnnn2C)c(OC)c1,.,.,.,-,.,.
COc1ccccc1C(=O)Nc1ccc(Oc2ncnc3sc(-c4ccccc4)cc23)cc1,-,-,-,79.7,-,-
O=c1[nH]c(/C=C/c2ccc(Br)cc2)nc2c1cnn2-c1ccccc1,-,-,-,54.5,-,-
Cc1ccc(SCn2nnc3ccccc3c2=O)c(C)c1,-,-,-,-,141,-
Cc1cccc(/C(N)=N/OC(=O)c2cccs2)c1,-,236.9,-,-,139.9,5.95
N#C/C(=C\c1ccco1)C(=O)Nc1cccc2ncccc12,-,-,-,-,-,-
O=c1cc(-c2cccc3ccccc23)[nH][nH]1,-,-,-,-,-,-
CCN(CC(=O)Nc1ccccc1C(F)(F)F)C(=O)CN1C(=O)NC2(CCCC2)C1=O,.,.,.,-,.,.
